Experimental data from ChEMBL document CHEMBL3351544, “Discovery of (S)-1-(1-(Imidazo[1,2-a]pyridin-6-yl)ethyl)-6-(1-methyl-1H-pyrazol-4-yl)-1H-[1,2,3]triazolo[4,5-b]pyrazine (volitinib) as a highly potent and selective mesenchymal-epithelial transition factor (c-Met) inhibitor in clinical development for treatment of cancer” (J Med Chem, 2014).
Values after ≈ are worked out from the molar mass of the structure shown.

Columns and labels:
NCI-H441 = test: Antiproliferative activity against human NCI-H441 cells assessed as HGF-induced proliferation after 72 hrs by MTT assay; settings: NCI-H441, 72 h
[1] = target: T1, Hepatocyte growth factor receptor (Homo sapiens, UniProt P08581); test: Inhibition of c-Met (unknown origin) using Poly E4Y substrate and ATP incubated for 45 mins by fluorescence polarization assay
[2] = Apparent volume of distribution in ICR mouse at 2.5 mg/kg, iv; assay type: ADME, organism-based; parameters: dose 2.5 mg/kg, route intravenous; settings: in vivo, read-out: Vz
In short: (§1)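 Male ICR mice, n=3, given 2.5 mg/kg iv in saline containing 10% Solutol HS 15, 10% ethanol and 0.25% DMSO. Blood sampled at staggered times from 5 min to 24 h. Plasma concentrations measured by LC/MS/MS. Parameters derived from the iv dosing.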

[3] = Metabolic stability in mouse liver microsomes assessed as compound remaining at 1 uM after 30 mins; assay type: ADME; settings: read-out: Stability
In short: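 Compound at 1 µM incubated in duplicate with mouse liver microsomes (0.5 mg/mL). Final 3 mM MgCl2 and 1 mM EDTA, NADPH-regenerating system in 50 mM potassium phosphate, pH 7.4. Incubated at 37 °C for 0 and 30 min, DMSO at most 0.1%. Quenched with cold acetonitrile containing internal standard, centrifuged, supernatant analysed. Reported as % parent remaining.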

[4] = Oral bioavailability in ICR mouse at 14.1 mg/kg; assay type: ADME, organism-based; settings: in vivo
In short: (§2)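 Male ICR mice, n=3. Oral dose 14.1 mg/kg as a suspension in 0.5% CMC acidified with HCl to pH 2.1. Paired iv arm at 2.5 mg/kg in saline with 10% Solutol HS 15, 10% ethanol and 0.25% DMSO. Staggered blood sampling between 5 min and 24 h post-dose. Plasma levels measured by LC/MS/MS.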

[5] = AUC (0 to 8 hrs) in ICR mouse at 14.1 mg/kg, po; assay type: ADME, organism-based; parameters: time < 8 hr, dose 14.1 mg/kg, route oral; settings: plasma; in short: as §2
[6] = Cmax in ICR mouse at 14.1 mg/kg, po; assay type: ADME, organism-based; parameters: dose 14.1 mg/kg, route oral; settings: in vivo; in short: as §2
[7] = Plasma clearance in ICR mouse at 2.5 mg/kg, iv; assay type: ADME, organism-based; parameters: dose 2.5 mg/kg, route intravenous; in short: as §1
[8] = Half life in ICR mouse at 14.1 mg/kg, po; assay type: ADME, organism-based; parameters: dose 14.1 mg/kg, route oral; settings: in vivo; in short: as §2
[9] = Solubility of the compound in aqueous buffer at pH 7.4 by HPLC method; assay type: physicochemical
In short: (§3)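 Excess solid shaken 48 h at 20 °C in pH 1.2 KCl/HCl buffer or pH 7.4 sodium phosphate buffer. Centrifuged 10 min at 4000 rpm, supernatant diluted in mobile phase and quantified by HPLC.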

[10] = Solubility of the compound in aqueous buffer at pH 1.2 by HPLC method; assay type: physicochemical; in short: as §3
[11] = target: T1, Hepatocyte growth factor receptor; test: Inhibition of c-Met autophosphorylation in human NCI-H441 cells for 1 hr by ELISA; assay type: cell-based
Mus musculus [12] = test: Inhibition of c-Met autophosphorylation in mouse xenografted with human NCI-H441 cells at 3 mg/kg, po administered as single doss after 6 hrs by ELISA method; assay type: functional; settings: NCI-H441, 6 h
In short: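 Female athymic mice, 6-8 weeks old, n=4, co-implanted subcutaneously with 2×10^6 NCI-H441 cells and 1×10^6 HGF-secreting MRC-5 cells. At 300 mm3, about two weeks, given a single 3 mg/kg oral dose in 0.5% CMC, pH 2.1. Tumours harvested at 6 h and homogenised in lysis buffer with phosphatase and protease inhibitors. Phospho-Met and total Met measured by ELISA, compared with vehicle.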

[13] = Metabolic stability in human liver S9 fraction assessed as compound remaining in absence of NADPH at 1 mg/mL after 60 mins by LC-MS/PDA analysis; assay type: ADME; settings: read-out: Stability
In short: (§4)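 Compound incubated at 37 °C for 0 and 60 min with human liver S9 (1 mg/ml). Buffer was 50 mM potassium phosphate, pH 7.4, with 3 mM MgCl2 and 1 mM EDTA, with or without an NADPH-regenerating system. Stopped with ice-cold acetonitrile, supernatant dried and reconstituted in 50% methanol. Analysed by LC-MSn/PDA; relative amounts estimated from UV peak intensity at 348 nm.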

U-87MG ATCC = test: Antitumor activity against human U87MG cells xenografted in mouse model assessed as tumor growth inhibition at 1 to 10 mg/kg, po once daily up to 21 days; assay type: functional, organism-based
In short: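 Female athymic nude mice (6-8 weeks) inoculated in the flank with U87MG glioma cells (3×10^6/mouse). At 200 mm3 tumours, randomized to vehicle or treatment. Oral dosing once daily at 1.0, 2.5 and 10.0 mg/kg in 0.5% CMC-Na, pH 2.1, for 21 days. Tumour size measured 2-3 times weekly, TV=(L×W²)/2. %TGI from mean volume change from first to last treatment day versus vehicle.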

[14] = Antitumor activity against human U87MG cells xenografted in mouse model assessed as tumor growth inhibition at 1 mg/kg, po once daily up to 21 days; assay type: functional, U-87MG ATCC; settings: U-87 MG, 504 h, read-out: TGI
In short: (§5)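 Female athymic nude mice, 6-8 weeks old, inoculated in the flank with 3×10^6 U87MG glioma cells. Randomised once tumours reached 200 mm3. Dosed orally once daily for 21 days in 0.5% CMC-Na, pH 2.1, against vehicle controls. Tumour size measured 2-3 times weekly; volume = L×W²/2. %TGI from change in mean volume, first to last treatment day. Body weight recorded.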

Mus musculus [15] = test: Toxicity in human U87MG cells xenografted mouse model assessed as body weight loss at 1 to 10 mg/kg, po once daily up to 21 days; assay type: organism-based, U-87MG ATCC; parameters: dose 1-10 mg/kg, route oral; settings: in vivo, 504 h; in short: as §5
[16] = Antitumor activity against human U87MG cells xenografted in mouse model assessed as tumor growth inhibition at 10 mg/kg, po once daily up to 21 days; assay type: functional, U-87MG ATCC; settings: U-87 MG, 504 h, read-out: TGI; in short: as §5
[17] = Metabolic stability in human liver S9 fraction assessed as compound remaining in presence of NADPH at 1 mg/mL after 60 mins by LC-MS/PDA analysis; assay type: ADME, subcellular; settings: read-out: Stability; in short: as §4
[18] = Antitumor activity against human U87MG cells xenografted in mouse model assessed as tumor growth inhibition at 2.5 mg/kg, po once daily up to 21 days; assay type: functional, U-87MG ATCC; settings: U-87 MG, 504 h, read-out: TGI; in short: as §5

OCCn1cc(-c2cnc3nnn(Cc4ccc5nccn5c4)c3n2)cn1
IC50 (NCI-H441): 0.184 µM

N#Cc1ccc(-c2cnc3nnn(Cc4n[nH]c5ncccc45)c3n2)cn1
IC50 (NCI-H441): 0.172 µM

C[C@@H](c1ccn2nccc2c1)n1nnc2ncc(-c3cnn(CCO)c3)nc21
IC50 (NCI-H441): 0.016 µM

Cn1cc(-c2cnc3nnn(Cc4ccc5ncccc5c4)c3c2)cn1
IC50 [1]: > 1 µM

OCCn1cc(-c2cnc3nnn(Cc4ccn5nccc5c4)c3n2)cn1
Vd [2]: 2.4 L/kg | remaining at 0.5 h, 1 µM [3]: 93.3% | bioavailability [4]: 90.8% | AUC(0-t) at 8 h [5]: 7000 ng·h/mL | Cmax [6]: 1920 ng/mL | IC50 (NCI-H441): 0.066 µM | clearance [7]: 21.5 mL/min/kg | half-life [8]: 3.7 h

Cn1cc(-c2cnc3nnn(Cc4n[nH]c5ncccc45)c3n2)cn1
remaining at 0.5 h, 1 µM [3]: 102% | IC50 (NCI-H441): 0.066 µM

Cn1cc(-c2cnc3nnn(Cc4cc5cnccc5s4)c3n2)cn1
remaining at 0.5 h, 1 µM [3]: 23.5% | IC50 (NCI-H441): 0.177 µM

Cn1cc(-c2cnc3nnn(Cc4ccc5nccn5c4)c3n2)cn1
Vd [2]: 5.4 L/kg | remaining at 0.5 h, 1 µM [3]: 70.8% | bioavailability [4]: 46% | AUC(0-t) at 8 h [5]: 1070 ng·h/mL | Cmax [6]: 1380 ng/mL | IC50 (NCI-H441): 0.073 µM | clearance [7]: 71.3 mL/min/kg | half-life [8]: 1.3 h

N#Cc1ccc(-c2cnc3nnn(Cc4ccc5nccn5c4)c3n2)cn1
IC50 (NCI-H441): 0.203 µM

FC(F)(F)Cn1cc(-c2cnc3nnn(Cc4ccc5nccn5c4)c3n2)cn1
IC50 (NCI-H441): 0.104 µM

OCCn1cc(-c2cnc3nnn(Cc4n[nH]c5ncccc45)c3n2)cn1
IC50 (NCI-H441): 0.287 µM

C[C@@H](c1ccc2nccn2c1)n1nnc2nc(O)c(-c3cnn(C)c3)nc21
solubility [9]: 0.02 mg/mL (≈ 0.0553 mM) | solubility [10]: 20.9 mg/mL (≈ 57.8 mM)

Cn1cc(-c2cnc3nnn(Cc4ccc5ncnn5c4)c3n2)cn1
IC50 (NCI-H441): 0.425 µM

Cn1cc(-c2cnc3nnn(Cc4ccc5nccn5n4)c3n2)cn1
IC50 (NCI-H441): 0.443 µM

OCCn1cc(-c2cnc3nnn(Cc4c[nH]c5ncccc45)c3n2)cn1
remaining at 0.5 h, 1 µM [3]: 82.6% | IC50 (NCI-H441): 0.025 µM

Fc1ccc(-c2cnc3nnn(Cc4ccc5nccn5c4)c3n2)cc1
IC50 (NCI-H441): 0.116 µM

C[C@H](c1ccn2nccc2c1)n1nnc2ncc(-c3cnn(CCO)c3)nc21
IC50 (NCI-H441): 0.165 µM

FC(F)(F)Cn1cc(-c2cnc3nnn(Cc4n[nH]c5ncccc45)c3n2)cn1
remaining at 0.5 h, 1 µM [3]: 83% | IC50 (NCI-H441): 0.07 µM

Cn1cc(-c2cnc3nnn(Cc4cc5[nH]ncc5s4)c3n2)cn1
remaining at 0.5 h, 1 µM [3]: 19.4% | IC50 (NCI-H441): 0.178 µM

C[C@H](c1ccc2nccn2c1)n1nnc2ncc(-c3cnn(C)c3)nc21
IC50 [11]: 0.032 µM | IC50 [1]: 0.032 µM | IC50 (NCI-H441): 0.113 µM

Cn1cc(-c2cnc3nnn(Cc4ccn5nccc5c4)c3n2)cn1
remaining at 0.5 h, 1 µM [3]: 36.7% | IC50 (NCI-H441): 0.183 µM

C[C@@H](c1ccc2nccn2c1)n1nnc2ncc(-c3cnn(C)c3)nc21 [SAVOLITINIB]
Vd [2]: 1.2 L/kg | inhibition in vivo at 3 mg/kg (Mus musculus [12]): 84.7% | bioavailability [4]: 27.2% | AUC(0-t) at 8 h [5]: 5590 ng·h/mL | IC50 [11]: 0.003 µM | solubility [9]: 0.02 mg/mL (≈ 0.0579 mM) | Cmax [6]: 4950 ng/mL | IC50 [1]: 0.005 µM | remaining at 1 h [13]: 99.7% | TGI (U-87MG ATCC): Dose-dependent effect | inhibition in vivo at 1 mg/kg [14]: 52.8% | Activity (Mus musculus [15]): Non-toxic | IC50 (NCI-H441): 0.006 µM | inhibition in vivo at 10 mg/kg [16]: 92.8% | clearance [7]: 11 mL/min/kg | remaining at 1 h [17]: 99.1% | half-life [8]: 1.7 h | inhibition in vivo at 2.5 mg/kg [18]: 76.6% | solubility [10]: 31.8 mg/mL (≈ 92.1 mM)

FC(F)(F)Cn1cc(-c2cnc3nnn(Cc4ccn5nccc5c4)c3n2)cn1
remaining at 0.5 h, 1 µM [3]: 63.6% | IC50 (NCI-H441): 0.077 µM
